In data set [1] the target is T1, Signal peptide peptidase-like 2A (Homo sapiens, UniProt Q8TCT8).
T1 sequence (Q8TCT8 whole entry): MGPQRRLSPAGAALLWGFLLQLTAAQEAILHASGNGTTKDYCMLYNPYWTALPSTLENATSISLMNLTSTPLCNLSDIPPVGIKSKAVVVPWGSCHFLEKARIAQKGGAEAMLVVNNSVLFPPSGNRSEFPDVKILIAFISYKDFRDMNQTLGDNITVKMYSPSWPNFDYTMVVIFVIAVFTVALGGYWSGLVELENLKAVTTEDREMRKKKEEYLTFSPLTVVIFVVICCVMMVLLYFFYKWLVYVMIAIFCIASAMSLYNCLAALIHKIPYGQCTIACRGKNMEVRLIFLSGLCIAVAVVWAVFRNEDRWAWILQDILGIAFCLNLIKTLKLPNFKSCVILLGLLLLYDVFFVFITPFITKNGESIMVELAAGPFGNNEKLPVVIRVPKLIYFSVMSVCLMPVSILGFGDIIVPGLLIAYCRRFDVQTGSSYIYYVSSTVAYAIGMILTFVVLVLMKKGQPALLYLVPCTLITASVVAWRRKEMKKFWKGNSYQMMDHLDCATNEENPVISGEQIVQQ
The data set is described as follows: Inhibition of human SPPL2a expressed in HEK293 cells cotransfected with Gal4 luciferase reporter plasmid and VP16-TNFalpha(1-76)-NTF incubated for 24 hrs by luciferase reporter gene assay based luminescence assay. Format: cell-based. On the technique in general: Reporter assays use an easily measured gene product as a stand-in for the process of interest.

A short description of data set [2]: Lipophilicity, logD of the compound in octanol-buffer at pH 7.4 by shake-flask equilibrium based LC/MS/MS analysis. It counts as physicochemical. Put shortly:
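log D determined at pH 7.4 by rapid-throughput octanol/buffer 96-well shake-flask equilibration, with LC/MS/MS quantification.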

The nature of data set [3]: Equilibrium solubility of the compound in DMSO solution at pH 6.8 by saturation shake flask method. It counts as physicochemical. The procedure, abridged:
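Equilibrium solubility by saturation shake-flask at pH 6.8, starting from DMSO solution.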

Data set [4] deals with Gamma-secretase. Briefly: Inhibition of gamma-secretase (unknown origin) expressed in HEK293 cells cotransfected with Notch1-VP16-GAL4 fusion and Gal4 luciferase reporter plasmid incubated for 24 hrs by luciferase reporter gene assay luminescence assay. Format: cell-based, Homo sapiens.
The target in data set [5] is T2, Renin (Homo sapiens, UniProt P00797).
T2 sequence (P00797 whole entry): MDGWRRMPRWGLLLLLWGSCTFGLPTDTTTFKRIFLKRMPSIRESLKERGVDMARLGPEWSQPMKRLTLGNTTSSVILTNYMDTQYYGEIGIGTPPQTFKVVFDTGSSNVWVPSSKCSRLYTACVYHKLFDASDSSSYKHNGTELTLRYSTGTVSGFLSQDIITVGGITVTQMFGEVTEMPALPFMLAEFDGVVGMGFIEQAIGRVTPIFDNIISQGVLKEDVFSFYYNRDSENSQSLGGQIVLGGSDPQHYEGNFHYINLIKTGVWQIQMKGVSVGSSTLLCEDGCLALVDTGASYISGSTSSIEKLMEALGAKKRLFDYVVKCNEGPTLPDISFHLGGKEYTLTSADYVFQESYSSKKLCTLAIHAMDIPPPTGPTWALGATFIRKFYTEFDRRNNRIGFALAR
The data set is described as follows: Inhibition of human renin (67 to 406 residues) expressed in CHO cells using KHPWHLVIHT-C(PT14)-K as substrate preincubated for 1 hr followed by substrate addition and measured after 1 hr by fluorescence based assay.

Data set [6] has as its target Beta-secretase 1 (Homo sapiens, UniProt P56817). Briefly: Inhibition of human BACE1 (46 to 435 residues) expressed in baculovirus infected insect cells using Ac-C(PT14)EVNLDAEWK-NH2 as substrate preincubated for 1 hr followed by substrate addition and measured after 1 hr by fluorescence based assay.
Data set [7] has as its target Cathepsin D (Homo sapiens, UniProt P07339). Briefly: Inhibition of human cathepsin D (1 to 412 residues) expressed in baculovirus infected insect cells using R-C(PT14)-KPILFFRLGWR-OH as substrate preincubated for 1 hr followed by substrate addition and measured after 1 hr by fluorescence based assay.
Data set [8] deals with T3, Beta-secretase 2 (Homo sapiens, UniProt Q9Y5Z0).
T3 sequence (Q9Y5Z0 whole entry): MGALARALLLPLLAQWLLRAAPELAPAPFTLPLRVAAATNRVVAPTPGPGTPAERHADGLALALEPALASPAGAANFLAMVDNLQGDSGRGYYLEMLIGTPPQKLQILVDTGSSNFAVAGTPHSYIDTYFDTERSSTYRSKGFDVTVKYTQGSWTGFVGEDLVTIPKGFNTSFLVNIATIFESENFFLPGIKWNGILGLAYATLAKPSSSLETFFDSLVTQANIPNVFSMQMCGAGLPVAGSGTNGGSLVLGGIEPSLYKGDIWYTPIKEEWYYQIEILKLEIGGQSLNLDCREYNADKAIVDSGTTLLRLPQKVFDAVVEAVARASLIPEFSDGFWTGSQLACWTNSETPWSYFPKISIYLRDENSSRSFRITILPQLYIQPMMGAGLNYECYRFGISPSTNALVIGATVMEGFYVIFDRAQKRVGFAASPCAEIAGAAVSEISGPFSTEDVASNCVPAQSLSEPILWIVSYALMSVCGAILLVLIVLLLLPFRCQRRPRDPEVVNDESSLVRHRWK
Briefly: Inhibition of human BACE2 (63 to 466 residues) expressed in baculovirus infected insect cells using Ac-C(PT14)EVNLDAEWK-NH2 as substrate preincubated for 1 hr followed by substrate addition and measured after 1 hr by fluorescence based assay.

In data set [9] the target is T4, Cathepsin E (Homo sapiens, UniProt P14091).
T4 sequence (P14091 whole entry): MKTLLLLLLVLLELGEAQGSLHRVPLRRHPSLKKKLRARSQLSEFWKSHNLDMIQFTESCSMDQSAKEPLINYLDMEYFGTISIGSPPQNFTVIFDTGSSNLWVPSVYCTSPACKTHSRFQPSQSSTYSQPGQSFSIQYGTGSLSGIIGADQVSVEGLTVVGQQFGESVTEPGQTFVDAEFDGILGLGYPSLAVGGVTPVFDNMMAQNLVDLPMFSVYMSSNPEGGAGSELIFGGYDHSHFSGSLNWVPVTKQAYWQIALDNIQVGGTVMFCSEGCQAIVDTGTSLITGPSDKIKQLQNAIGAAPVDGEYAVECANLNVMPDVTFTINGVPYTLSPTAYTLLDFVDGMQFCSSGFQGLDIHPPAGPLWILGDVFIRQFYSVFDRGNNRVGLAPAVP
Briefly: Inhibition of human cathepsin E isoform 1 (19 to 401 residues) expressed in Escherichia coli using R-C(PT14)KPILFFRLGWR-OH as substrate preincubated for 1 hr followed by substrate addition and measured after 1 hr by fluorescence based assay.

The test system of data set [10] is Mus musculus. Briefly: In vivo inhibition of SPPL2a in mouse assessed as increase in CD74/p8 NTF accumulation in splenocytes lysates at 100 mg/kg, po administered as single dose and measured after 4 hrs post-dosing by western blot analysis. The conditions noted are these: Lysate. (A western blot detects proteins with antibodies after separation by electrophoresis.)

≈ marks a conversion by molar mass, not a printed value. Calls of active or inactive are those of the source. No cut-off for these calls is given here.

Beta-secretase 1, sequence (P56817 whole entry, the tested form may be a part): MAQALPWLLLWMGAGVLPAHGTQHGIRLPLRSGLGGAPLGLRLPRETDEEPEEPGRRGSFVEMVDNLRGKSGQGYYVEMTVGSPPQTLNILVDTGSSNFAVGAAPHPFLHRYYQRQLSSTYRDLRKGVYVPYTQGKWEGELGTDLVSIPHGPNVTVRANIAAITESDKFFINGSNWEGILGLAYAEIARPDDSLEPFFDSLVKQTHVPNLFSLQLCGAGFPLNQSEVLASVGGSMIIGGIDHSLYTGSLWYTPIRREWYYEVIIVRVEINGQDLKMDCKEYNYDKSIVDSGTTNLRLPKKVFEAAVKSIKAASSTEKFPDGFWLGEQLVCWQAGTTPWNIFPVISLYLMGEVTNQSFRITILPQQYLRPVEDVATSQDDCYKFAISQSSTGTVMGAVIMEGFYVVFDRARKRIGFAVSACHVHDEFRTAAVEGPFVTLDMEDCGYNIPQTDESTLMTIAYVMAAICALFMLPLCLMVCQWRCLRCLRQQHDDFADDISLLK
Cathepsin D, sequence (P07339 65-162 limits assumed): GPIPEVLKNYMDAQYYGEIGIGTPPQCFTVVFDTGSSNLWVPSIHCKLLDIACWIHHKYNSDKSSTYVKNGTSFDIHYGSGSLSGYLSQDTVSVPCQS
Cathepsin D, sequence (P07339 169-412 limits assumed): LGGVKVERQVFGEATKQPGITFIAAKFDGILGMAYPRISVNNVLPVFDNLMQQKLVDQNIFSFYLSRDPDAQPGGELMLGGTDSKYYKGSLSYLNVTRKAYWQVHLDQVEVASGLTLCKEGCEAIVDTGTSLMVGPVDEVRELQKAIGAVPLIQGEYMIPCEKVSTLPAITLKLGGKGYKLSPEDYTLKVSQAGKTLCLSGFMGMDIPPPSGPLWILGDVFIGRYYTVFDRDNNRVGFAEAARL

Broadly, the IC50 is the point on the concentration scale where inhibition reaches its midpoint. Low values mean greater potency in that assay, high ones weaker potency in that assay. One may read the logD as lipophilicity at a set pH, counting ionised and neutral species. One may read the solubility as the dissolved amount per volume that the medium holds. Low values mean a poorly soluble substance, high ones a readily soluble substance. Take `CC(C)CN(C[C@H](O)[C@H](Cc1ccccc1)NC(=O)OCc1ccccc1)S(=O)(=O)c1ccc(Cl)c(Cl)c1`: the concentration for half-maximal inhibition (IC50) in data set [1] was found to be 4.3 µM. In data set [2], the logD is above 4.6. In [3], this compound had a solubility below 2 µg/mL.
In the case of `CC1(C)CCC(C)(C)c2cc(S(=O)(=O)N(C[C@H](O)[C@@H](N)c3ccccc3)C3CCC3)ccc21`, half-maximal inhibition in data set [4] (IC50) was put at 1.8 µM.
The same measure, in the same setting: the same measure for `CC(C)(O)CN(C[C@H](O)[C@@H](N)c1ccccc1)S(=O)(=O)c1ccc(Cl)c(Cl)c1`: above 10 µM.
With `N[C@@H](c1ccccc1)[C@@H](O)CN(Cc1ccccc1)S(=O)(=O)c1ccc(Cl)c(Cl)c1`, in data set [4], the IC50 turned out to be 3.4 µM.
In data set [1], `CC(C)CN(C[C@H](O)[C@@H](N)Cc1ccccc1)S(=O)(=O)c1ccc(Cl)c(Cl)c1` yielded an IC50 of 0.86 µM. Further, the logD in [2] is 3.1. Further, the solubility in data set [3] is below 2 µg/mL.
Consider `N[C@@H](c1ccccc1)[C@@H](O)CN(C1CCC1)S(=O)(=O)c1ccc(Cl)c(Cl)c1`, for which inhibition in [4] was half-maximal at 5.1 µM (IC50).
On the same count and under the same terms, under `N[C@@H](c1ccccc1)[C@@H](O)CN(C1COC1)S(=O)(=O)c1ccc(Cl)c(Cl)c1` stands above 10 µM; under `CC(C)(C)c1cccc(S(=O)(=O)N(C[C@H](O)[C@@H](N)c2ccccc2)C2CCC2)c1`, 3.7 µM; under `CC1(N(C[C@H](O)[C@@H](N)c2ccccc2)S(=O)(=O)c2ccc(Cl)c(Cl)c2)CCC1`, 6.4 µM.
For the compound `CC(C)CN(C[C@H](O)[C@@H](N)c1ccccc1)S(=O)(=O)c1ccc(Cl)c(Cl)c1`, the half-maximal inhibitory concentration (IC50) was 4.8 µM in [4]; above 100 µM in data set [5]; above 100 µM in data set [6]; above 100 µM in [7]; above 100 µM in [8]; above 100 µM in data set [9]. Besides, in [3], the concentration in solution (solubility) came to 34 µg/mL (≈ 78.8 µM).
As to `N[C@@H](c1ccccc1)[C@@H](O)CN(C1CCC1)S(=O)(=O)c1ccc2scnc2c1`, in data set [4], the IC50 was above 10 µM.
On the same count and under the same terms, under `CC(C)ON(C[C@H](O)[C@@H](N)c1ccccc1)S(=O)(=O)c1ccc(Cl)c(Cl)c1` stands 5.9 µM.
`N[C@@H](c1ccccc1)[C@@H](O)CN(C1CCCCCC1)S(=O)(=O)c1ccc(Cl)c(Cl)c1`: inhibition in data set [4] was half-maximal at 2.1 µM (IC50).
Consider `C[C@H](NC(=O)[C@@H](O)c1cc(F)cc(F)c1)C(=O)N[C@@H]1C(=O)N(C)c2ccccc2-c2ccccc21`, for which the inhibition entry in data set [10] is “Active”.
`CC(C)(C)c1ccc(S(=O)(=O)N(C[C@H](O)[C@@H](N)c2ccccc2)C2CCC2)cc1` returned an IC50 in [4] of 3.7 µM.
